Screens from PubChem.
Compounds with a hit are over-represented: about 4.7% of the library has one in this group of screens.
697 NFkB inh = inhibitors of the PMA/ionomycin-induced NF-kB reporter in 697 B cells; 697 B-cell NF-kB luciferase reporter, 16 h; inhibition, % at 4 µM; 330,000 compounds, 0.33% hits; AID 435022; in the data active means inhibition above about 35%
Mdm2-MdmX inh = disrupts the human Mdm2-MdmX interaction; inhibition, % at 8 µM; AID 485346; SaOS-2 split-luciferase Mdm2/MdmX complementation, luminescence; O15151+Q00987; 330,000 compounds, 3% hits;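 active means inhibition of at least 50% at 8 µM in the primary screen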
VIM-2 inhibitor = inhibitors of Pseudomonas aeruginosa VIM-2 metallo-beta-lactamase; purified VIM-2, nitrocefin hydrolysis, epi-absorbance fluorescence; inhibition, % at 5.6 µM; 290,000 compounds, 0.89% hits; AID 1527;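 active means inhibition above the mean of all tested compounds plus 3 SD, cutoff set per screening run, cut at about 7.5% in these data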;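 further: red hydrolysis product quenches plate fluorescence so inhibitors raise well fluorescence; 0% = enzyme with DMSO and 100% = DMSO without enzyme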
Jurkat NFkB inh = inhibitors of the PMA/ionomycin-induced NF-kB reporter in Jurkat cells. PMA/ionomycin-induced NF-kB luciferase reporter, luminescence. inhibition, % at 4 µM. 330,000 compounds, 0.53% hits; in the data active means inhibition above about 50%
IMP-1 inhibitor = inhibitors of Pseudomonas aeruginosa IMP-1 metallo-beta-lactamase; purified IMP-1, nitrocefin hydrolysis, epi-absorbance fluorescence; inhibition, % at 5.6 µM; 290,000 compounds, 0.45% hits;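 active means inhibition above the mean plus 3 SD of all compounds in the same screening run, cut at about 4.5% in these data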;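 further: 0% = IMP-1 with DMSO and 100% = DMSO wells lacking enzyme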
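System: purified IMP-1; amount: IMP-1 0.2 nM before substrate addition; compound: single dose, 5.6 µM; times: 25 °C, 15 min preincubation, 25 min reaction; signal: Epi-absorbance via hydrolysed-nitrocefin quenching of white-plate fluorescence, 480/530 nm, EDTA stop; benchmarks: DMSO with and without IMP-1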
aSyn UTR inh = 5' untranslated region of α-synuclein, MLPCN primary screen; alpha-synuclein 5'UTR reporter, inhibitor activity; inhibition, % (tested at 7.5 µM); 300,000 compounds, 0.82% hits; in the data active means inhibition above about 60%;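 further: H4 neuroglioblastoma cells stably carrying SNCA 5'UTR luciferase fusion; 0% = DMSO wells and 100% = positive control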
Jurkat NFkB conf = lowers PMA/ionomycin-induced NF-kB signal in Jurkat cells | shares compounds with Jurkat NFkB inh | Jurkat NF-kB luciferase, 16 h | inhibition, % at 4 µM | 2,700 compounds, 27% hits | AID 435020;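 active means inhibition reaching about 45% at 4 µM in either replicate, limit read from the data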;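 further: plate controls were PMA/ionomycin stimulated DMSO wells for no effect and unstimulated DMSO wells for full effect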
Numbers without * were called inactive; nt = no result shown.

SMILES	697 NFkB inh	Mdm2-MdmX inh	VIM-2 inhibitor	Jurkat NFkB inh	IMP-1 inhibitor	aSyn UTR inh	Jurkat NFkB conf
O=C(O)c1ccc(S(=O)(=O)NCC2CCCCC2)cc1	9.6	28.7	-1.9	3.2	-2.5	3.6	nt
CCCC1=C(C(=O)OCC)C(/C=C/c2ccccc2)n2ncnc2N1 (stereo unspecified)	-61.9	48.0	-4.8	53.0*	-4.0	-4.8	1.4
Cc1ccccc1S(=O)(=O)Nc1nc2ccccc2nc1N1CCc2ccccc2C1	-135.0	-10.7	-1.4	-165.9	-2.1	-108.3	-89.7
Cc1ccc2c(c1)sc1nc(=O)n(-c3ccccc3)c(=O)n12	-169.0	-150.5	-2.7	-183.4	-3.1	-68.4	-114.3
Cc1nn(C(C)(C)C)c(OC(=O)c2ccco2)c1Sc1ccccc1	18.4	25.7	-3.0	-1.8	-5.0	2.5	nt
O=C(Nc1ccc(Cl)cn1)c1ccc2c(Cl)c3c(nc2c1)CCC3	-168.3	-41.2	-0.6	-157.3	0.4	-49.7	-93.0
Cc1cccc([C@@H]2[C@@H]3C(=O)N(Cc4ccccc4)C(=O)[C@@H]3[C@]3(Cc4ccccc4)C(=O)N(c4ccccc4)C(=O)N23)c1	15.2	28.6	nt	7.9	nt	-14.7	nt
Cc1cc(NC(=O)CSc2nc3ccccc3c(=O)n2C2CCCC2)no1	14.7	39.2	-2.4	64.2*	-2.6	85.8*	51.3*
COc1ccc(/C=C/C(=O)c2ccc3c(c2)OCCO3)cc1[N+](=O)[O-]	29.3	36.5	1.1	-10.0	-0.4	-58.7	nt
COCCOC(=O)c1[nH]c2c(c1C)C(=O)CC(c1ccco1)C2 (stereo unspecified)	-14.6	33.6	2.1	59.6*	0.4	43.9	9.8
O=C(Nc1ccc(Cl)cc1Cl)c1cccc(N2C(=O)C=CC2=O)c1	13.7	-27.2	nt	-0.1	nt	6.7	nt
O=[N+]([O-])c1cccc(S(=O)(=O)Nc2nc3ccccc3nc2Nc2cccc(S(=O)(=O)N3CCCCC3)c2)c1	nt	nt	-1.4	nt	0.2	29.4	nt
COc1cccc(-c2cc(=O)c3cc(NC(=O)c4ccc(Cl)cc4)ccc3[nH]2)c1	-36.0	42.7	-2.5	78.1*	-3.5	-68.4	13.9
Cc1nnc(SCC(=O)Nc2nsc(-c3ccc(C(C)(C)C)cc3)n2)s1	-136.4	-161.8	-5.0	-153.2	-2.6	-69.6	-81.6
CCCn1nc([N+](=O)[O-])c(C(C#N)c2nc3ccccc3o2)c(Cl)c1=O (stereo unspecified)	-15.5	-16.6	-4.1	-26.1	-3.0	15.7	nt
COc1ccc(NC(=O)CSc2nc(SC)ns2)cc1	-58.1	-97.0	-5.5	-154.1	-2.9	-145.2	-45.0
COc1ccc(N2C(=O)CC(Sc3ncccc3C(=O)O)C2=O)cc1 (stereo unspecified)	1.1	9.9	-0.3	-0.9	-3.0	5.1	nt
COc1ccc(NS(=O)(=O)c2cc(-c3cnc(C4CC4)o3)ccc2C)cc1	-18.8	43.9	-1.3	59.1*	-2.0	82.0*	48.9*
Nc1ccc(N=Nc2ccccc2)c2cccnc12	-85.1	-45.6	-0.8	84.5*	-3.3	-57.1	-1.9
CCOc1cccc2cc(-c3csc(NC(=O)CCC(=O)NCCN4CCCCC4C)n3)c(=O)oc12 (stereo unspecified)	-57.4	-221.6	4.2	-200.4	-2.0	-134.5	-31.6
CC(=O)c1cccc(NC(=S)NC(=O)c2ccc(Br)cc2)c1	-108.6	-2.9	0.5	91.3*	0.1	-142.9	18.2
C[C@@H]1CN([C@@H](C)CO)C(=O)c2cc(NS(=O)(=O)c3cccs3)ccc2O[C@H]1CN(C)Cc1ccc(C(F)(F)F)cc1	1.5	28.9	nt	-8.6	nt	nt	nt
CC(C)(C)c1ccc(C(=O)Nc2ccc([N+](=O)[O-])cn2)cc1	-95.8	-91.8	-1.6	-182.3	-2.3	-71.8	-113.0
COC(=O)c1cc(-c2ccccc2)c2c(=O)n(C)c(=O)n(C)c2n1	nt	nt	-0.7	nt	-0.5	nt	nt
CCC(=O)O/N=C(\N)c1ccc(Oc2cc(C)c(Cl)c(C)c2)c([N+](=O)[O-])c1	-11.8	31.0	-2.7	53.5*	-1.4	17.9	3.9
